Source: PubChem (The Scripps Research Institute Molecular Screening Center)
M1 antag: human CHRM1 antagonism; CHO-K1 hM1, Fluo-8 calcium fluorescence, ACh EC80 antagonist; inhibition, % at 3 µM; hit rate 1.3% among 360,000; AID 588852;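 active means percent inhibition above its own plate's cutoff, namely the mean of that plate's compound wells plus 3 SD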;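 further: peak over basal fluorescence ratio during 140 s after agonist addition; 0% = ACh EC80 plus DMSO and 100% = DMSO alone without agonist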
Target sequence (P11229 whole entry, looked up): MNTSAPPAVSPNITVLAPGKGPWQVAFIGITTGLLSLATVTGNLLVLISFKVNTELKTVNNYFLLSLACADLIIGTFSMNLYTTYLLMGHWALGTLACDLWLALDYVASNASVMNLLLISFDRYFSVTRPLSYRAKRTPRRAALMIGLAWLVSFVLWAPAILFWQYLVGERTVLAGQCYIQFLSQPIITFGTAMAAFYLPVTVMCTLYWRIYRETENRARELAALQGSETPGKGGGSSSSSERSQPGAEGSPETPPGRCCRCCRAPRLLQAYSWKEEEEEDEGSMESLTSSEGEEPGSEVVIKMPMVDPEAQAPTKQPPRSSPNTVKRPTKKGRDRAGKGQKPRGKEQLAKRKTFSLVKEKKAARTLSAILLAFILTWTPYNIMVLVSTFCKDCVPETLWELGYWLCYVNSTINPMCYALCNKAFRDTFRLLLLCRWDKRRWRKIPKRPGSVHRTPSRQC
TAAR1 antag: antagonists of human TAAR1; inhibition, % at 3 µM; CHO RD-HGA16 TAAR1, Fluo-8 calcium fluorescence, antagonist; Q96RJ0; AID 624466; hit rate 1.5% among 360,000;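 active means inhibition above a per-plate cutoff, the mean inhibition of test compounds on that plate plus 3 SD, cut at about 49% in these data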;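 further: 0% = DMSO plus EC80 beta-PEA response and 100% = DMSO alone without agonist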
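Test system: hTAAR1-expressing CHO RD-HGA16 cells, Gα16-coupled; Probe or stimulus: EC80 β-phenethylamine stimulus; Compound dosing: single nominal final test compound concentration of 3 µM; Timing: 140 s kinetic read after compound, 140 s after agonist; Signal: Fluo-8 calcium-sensitive fluorescence; Measure: % inhibition of agonist calcium response; Controls: DMSO and EC80 PEA controls.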
CHRM1 agonist: agonists of human M1 muscarinic receptor. P11229. CHO-K1 hM1, Fluo-8 calcium fluorescence, agonist mode; 0% DMSO, 100% acetylcholine EC100. activation, % at 3 µM. hit rate 0.33% among 360,000. AID 588814;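 active means activation above the run's mean compound activation plus 3 SD, cut at about 16% in these data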;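 further: peak over basal fluorescence ratio within a 140 s kinetic read after compound addition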
TAAR1 ag: agonists of human TAAR1. Q96RJ0. CHO RD-HGA16 TAAR1, Fluo-8 calcium fluorescence; vehicle wells 0%, saturating PEA agonist 100%. hit rate 0.99% among 360,000. activation, % at 3 µM;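 active means activation above the mean activation of all test compounds in the run plus 3 SD, cut at about 38% in these data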
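System: CHO RD-HGA16 cells carrying human TAAR1 plus Gα16; Incubation: 17-24 h seeding, 75 min 37 °C dye, 30 min RT; Measured by: Fluo-8 fluorescence, 5 s baseline then 140 s kinetic read; Control set: DMSO and PEA EC100; Replication: single well for each compound.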
CHRM1 PAM: positive allosteric modulators of human M1 muscarinic receptor; P11229; CHO-K1 hM1, Fluo-8 calcium fluorescence, ACh EC20; 0% = ACh EC20, 100% = maximal ACh; activation, % at 3 µM; hit rate 0.088% among 360,000; AID 588819; in the data active means activation above about 19%, passing the limit was not always enough
The depositor's hits bear a star; x = no result shown. This is a sample that favours compounds with a hit; in the whole collection about 3.4% have one here.

SMILES	M1 antag	TAAR1 antag	CHRM1 agonist	TAAR1 ag	CHRM1 PAM
CC(=O)Nc1ccc(S(=O)(=O)N2CCN(CC(O)COc3ccc4ccccc4c3)CC2)cc1 (stereo unspecified)	34*	39	0	30	-21
COC(=O)[C@]12C[C@H](CC(=O)N3CCCCC3)C(=O)N(Cc3ccc4c(c3)OCO4)C1=C[C@H](COCc1ccccc1)O[C@@H]2C	x	-13	x	-1	x
N#CC1=C(N)OC2=C(C(=O)CCC2)C1c1cc2c(cc1Br)OCO2 (stereo unspecified)	30*	-16	-8	1	-11
COc1c2ccccc2nn1C(C)C	x	-9	x	3	x
O=C(NCCCN1CCOCC1)c1ccc2c(c1)N(Cc1cccc(Cl)c1)C(=O)CS2	65*	-21	-11	5	-32
O=C(c1cc(C2CC2)nn1-c1ccccc1)N1CCN(S(=O)(=O)c2cccc(F)c2)CC1	30*	19	-8	0	-29
Nc1ccc2nc(CCc3ccccc3)[nH]c2c1	6	-4	-9	1	-8
O=c1c2c3c(sc2nc2n1CCCCC2)CCCCC3	14	x	-9	x	-16
CC(C)c1ccc(NC(=O)Nc2nc(C(N)c3ccccc3)cs2)cc1 (stereo unspecified)	1	10	9	45*	7
COc1cccc(NC(=O)COC(=O)c2c3c(nc4ccccc24)CCC(C)C3)c1 (stereo unspecified)	48*	45	-3	10	-18
O=C(COC(=O)c1c2c(nc3ccccc13)/C(=C\c1cccs1)CCC2)Nc1ccccc1	32*	20	-3	3	-13
CCCc1c(-c2ccc(F)cc2F)ncn1Cc1cccc(-c2ccccc2)c1	x	19	x	0	x
COC(=O)C1=C(C)N(Cc2ccc(Br)cc2)C(=S)NC1c1cccc(Br)c1 (stereo unspecified)	x	18	x	0	x
Cc1ccccc1Nc1nnc(SCc2cc([N+](=O)[O-])cc3c2OCOC3)s1	41*	x	-8	x	-22
c1ccc(OCCOCCN2CCN(C(c3ccccc3)c3ccccc3)CC2)cc1	100*	-3	-8	3	-23
CN(CCOc1ccc(Cl)cc1)Cc1cccc(S(=O)(=O)N(C)C)c1	16	-7	32*	2	-7
CCOC(=O)c1[nH]c2ccc(Br)cc2c1NC(=O)CCN1CCCC(C)(C)C1	90*	-13	-8	1	-20
CC(C)[C@H](NC(=O)c1ccccc1)C(=O)N1CCC[C@H]1C(=O)NCc1ccccc1	x	-25	x	-1	x
COCc1[nH]nc2c1C(c1ccccc1)N(Cc1ccccc1)C2=O (stereo unspecified)	x	-3	x	0	x
Cc1ccc(C(C(=O)NC2CCCC2)N(Cc2ccc3c(c2)OCO3)C(=O)c2snc(C(N)=O)c2N)cc1 (stereo unspecified)	24*	28	-5	8	-18
CC(=O)c1cccc(OCC(=O)Nc2cc(S(=O)(=O)N3CCOCC3)ccc2N2CCCC2)c1	12	2	-4	0	-5
COc1ccc(C(=O)Nc2ccc(S(=O)(=O)N3CCOCC3)cc2)cc1	-5	-4	-2	2	8
COC(=O)N1CCN(c2ccc(Cl)c(Cl)c2)CC1	10	x	-1	x	-5
C[C@H](O)[C@@H]1C(=O)N2CCc3c([nH]c4c(-c5ccccc5)cccc34)[C@@H]2C[C@@H]1N(C)C(=O)Nc1cccc2ccccc12	x	27	x	5	x
CC(=O)Oc1ccc2c(c1)Oc1cc(OC(C)=O)ccc1C21OC(=O)c2ccccc21	102*	x	974*	x	-29
C=CCC[C@@H](Cc1ccc(F)cc1)C(=O)OC[C@@H]1CCCN1C(=O)[C@@H](CC=C)CC(=O)N(CCO)Cc1ccccc1	5	57*	-7	12	-3
CCOC(=O)N1CCC(N2CCCC(CO)(Cc3ccccc3C)C2)CC1 (stereo unspecified)	26*	-26	-10	1	-20
Cc1ccc(OCCN2C(=O)C(=O)c3cc(C)ccc32)cc1	-2	-18	0	-3	1
